In general, GI50 refers to the concentration giving 50% growth inhibition. Read a high GI50 as lower sensitivity of the cells. What is called CC50 is the concentration giving 50% cytotoxicity. High values mean better tolerance by the cells, low ones harm at low concentration.

Experimental findings from ChEMBL document CHEMBL1141335, “Epicoccamides B-D, glycosylated tetramic acid derivatives from an Epicoccum sp. associated with the tree fungus Pholiota squarrosa” (J Nat Prod, 2007) are described below.

The structures appear in SMILES notation. Activity calls are given as the source filed them. The rule behind the calls is not given here.

Data set [1] in a line: Antiproliferative activity against mouse L929 cells. Type of data set: cell-based.
In the next data set the test system is K562. As to the kind of experiment: Antiproliferative activity against human K562 cells. It counts as functional.
In a further data set the test system is HeLa. Nature of the data set: Cytotoxicity against human HeLa cells. Type of data set: functional. Conditions: for CC50: Homo sapiens, HeLa. Put shortly: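 HeLa Ohio cells grown 2 days to confluent monolayers, then growth medium replaced with nine 2-fold compound dilutions in test medium. Incubated 72 h at 37 °C, 5% CO2. Cells fixed, washed and stained, with OD read at 660 nm. Viability taken as % of six untreated controls. CC50 calculated from the mean dose–response curve of two assays.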

The test system of data set [2] is Remotididymella destructiva. As to the kind of experiment: Induction of morphogenesis in Phoma destructiva at 1.7 mM. It counts as functional, organism-based. In short, it runs like this: (§1)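 Phoma destructiva vegetative mycelium grown on malt agar plates (malt extract, glucose, yeast extract, (NH4)2SO4, pH 6.0), set up like an agar-well diffusion assay. 50 µL of purified metabolite placed in 9 mm agar wells. Plates incubated for three days, then scored visually for changes in pigment and aerial mycelium formation.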

Data set [3] deals with Remotididymella destructiva. Nature of the data set: Induction of pigment formation in Phoma destructiva at 1.7 mM. It counts as functional, organism-based. In short, it runs like this:
as §1

In data set [1], `CC(=O)OC[C@H]1O[C@@H](OCCCCCCCCCCCCCCC(C)C(=O)C2=C(O)N(C)C(C)C2=O)[C@@H](O)[C@@H](O)[C@@H]1O` (stereo partly drawn) [EPICOCCAMIDE C] had a GI50 of 57.2 µM. This molecule also registered a GI50 with K562 of 33.7 µM. Moreover, in the data set with HeLa, the CC10 was determined as 13.6 µM and the CC50 was 29 µM.
As for `CC(CCCCCCCCCCCCCCCCO[C@@H]1O[C@H](CO)[C@@H](O)[C@H](O)[C@@H]1O)C(=O)C1=C(O)N(C)C(C)C1=O` (stereo partly drawn) [EPICOCCAMIDE D], the outcome in data set [2] and in data set [3] was Active. Besides, the concentration for 50% growth inhibition (GI50) in data set [1] was 50.5 µM; in the data set on K562, 33.3 µM. Further, in the data set with HeLa, the CC10 was found to be 11.6 µM. Besides, in the data set with HeLa, it took 17 µM to reach half-maximal cytotoxicity (CC50).
For the molecule `CC(=O)O[C@@H]1[C@H](O)[C@H](OCCCCCCCCCCCCCCC(C)C(=O)C2=C(O)N(C)C(C)C2=O)O[C@H](CO)[C@H]1O` (stereo partly drawn), the 50% growth inhibitory concentration (GI50) in data set [1] is 71.1 µM; with K562 it was 52.7 µM. Further, the CC10 in the data set with HeLa is 26.2 µM. The molecule further gave a CC50 in the data set on HeLa of 44.2 µM.
Consider `CC(CCCCCCCCCCCCCCO[C@@H]1O[C@H](CO)[C@@H](O)[C@H](O)[C@@H]1O)C(=O)C1=C(O)N(C)C(C)C1=O` (stereo partly drawn), for which the concentration for 50% growth inhibition (GI50) in data set [1] is above 90 µM. Further, the concentration for 50% growth inhibition (GI50) with K562 is above 90 µM. In the data set on HeLa, this molecule gave a CC10 of 51.3 µM and a CC50 above 90 µM.
